The source of these data is ChEMBL document CHEMBL1145694, “In vitro evaluation of antifungal properties of 8.O.4'-neolignans” (1997).

Values after ≈ are worked out from the molar mass of the structure shown. Active and inactive are the calls of the source. The rule behind the calls is not given here.

For one assay, the system named is Candida albicans. The assay is described as follows: Antifungal activity against Candida albicans ATCC 10231 up to 250 ug/mL by agar dilution method. In kind it is functional, organism-based. Summed up:
(§1)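 Agar dilution in Saboureaud-chloramphenicol agar wells. Test agents from DMSO stocks were serially diluted twofold to final 0.10–250 µg/mL, with DMSO ≤2% final. Each well got 5 µL of yeast cell or spore suspension (spores at 10⁶ CFU/mL). Ketoconazole and amphotericin B served as positive controls, with a drug-free blank. Plates were held at 30 °C for 24, 48 or 72 h, set by control growth. MIC = lowest concentration with no visible growth.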
For orientation: In agar dilution, organisms are placed on agar that contains the substance at set levels.

A further assay deals with Saccharomyces cerevisiae. The assay is described as follows: Antifungal activity against Saccharomyces cerevisiae ATCC 9763 up to 250 ug/mL by agar dilution method. In kind it is functional, organism-based. A digest of the protocol: as §1
In another assay the test system is Cryptococcus neoformans. The assay is described as follows: Antifungal activity against Cryptococcus neoformans ATCC 32264 up to 250 ug/mL by agar dilution method. In kind it is functional, organism-based. A digest of the protocol: as §1
The subject of the next assay is Aspergillus niger. The assay is described as follows: Antifungal activity against Aspergillus niger ATCC 9029 up to 250 ug/mL by agar dilution method. In kind it is functional, organism-based. Summed up: as §1
In another assay the test system is Aspergillus fumigatus. The assay is described as follows: Antifungal activity against Aspergillus fumigatus ATCC 26934 up to 250 ug/mL by agar dilution method. In kind it is functional, organism-based. A digest of the protocol: as §1
In a further assay the test system is Aspergillus flavus. In words: Antifungal activity against Aspergillus flavus ATCC 9170 up to 250 ug/mL by agar dilution method. In kind it is functional, organism-based. A digest of the protocol: as §1
The test system of a further assay is Microsporum canis. The assay is described as follows: Antifungal activity against Microsporum canis C112 after 15 days by agar dilution method. In kind it is functional. The conditions noted are these: 360 h. Summed up: (§2)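 Dermatophytes were kept on Saboureaud dextrose agar slopes and subcultured every 15 days. Spore suspensions were set to 10⁶ CFU/mL, and 5 µL went into Saboureaud-chloramphenicol agar wells. Wells held twofold dilutions from DMSO stocks, final 0.10–250 µg/mL, DMSO ≤2%. Ketoconazole and amphotericin B were positive controls, with a drug-free blank. Incubation was at 30 °C for up to 15 days. MIC = lowest concentration with no visible growth.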

A further assay relates to Nannizzia gypsea. The assay is described as follows: Antifungal activity against Microsporum gypseum C115 after 15 days by agar dilution method. The class given is functional. The conditions noted are these: 360 h. A digest of the protocol:
as §2

For assay [1], the system named is Trichophyton mentagrophytes. In words: Antifungal activity against Trichophyton mentagrophytes ATCC 9972 after 15 days by agar dilution method. In kind it is functional. The conditions noted are these: ATCC 9972, 360 h. A digest of the protocol: as §2
In a further assay the test system is Trichophyton rubrum. The assay is described as follows: Antifungal activity against Trichophyton rubrum C113 after 15 days by agar dilution method. In kind it is functional. The conditions noted are these: 360 h. A digest of the protocol:
as §2

Another assay has as its system Epidermophyton floccosum. In words: Antifungal activity against Epidermophyton floccosum C114 after 15 days by agar dilution method. The conditions noted are these: 360 h. In kind it is functional. A digest of the protocol:
as §2

The term MIC denotes the lowest concentration that inhibits growth of the organism. Turning to `C=CCc1cc(OC)c(O[C@@H](C)[C@@H](O)c2ccc(OC)c(OC)c2)c(OC)c1` (racemic), the result with Candida albicans, with Saccharomyces cerevisiae, in the assay with Cryptococcus neoformans, with Aspergillus niger, in the assay on Aspergillus fumigatus and in the assay on Aspergillus flavus was inactive. The MIC was 40 µg/mL (≈ 103 µM) against Microsporum canis; 150 µg/mL (≈ 386 µM) against Nannizzia gypsea; 150 µg/mL (≈ 386 µM) in [1]; 40 µg/mL (≈ 103 µM) with Trichophyton rubrum; 60 µg/mL (≈ 154 µM) in the assay on Epidermophyton floccosum.

Compound `C[C@@H]1[C@H](O)[C@@H](C)/C=C/C=C/C=C/C=C/C=C/C=C/C=C/[C@H](O[C@@H]2O[C@H](C)[C@@H](O)[C@H](N)[C@@H]2O)C[C@@H]2O[C@](O)(C[C@@H](O)C[C@@H](O)[C@H](O)CC[C@@H](O)C[C@@H](O)CC(=O)O[C@H]1C)C[C@H](O)[C@H]2C(=O)O` [AMPHOTERICIN B] yielded an MIC against Epidermophyton floccosum of 0.3 µg/mL (≈ 0.325 µM).

For the compound `C=CCc1cc(OC)c(O[C@@H](C)[C@@H](O)c2ccc3c(c2)OCO3)c(OC)c1` (racemic), the outcome in the assay with Candida albicans, in the assay on Saccharomyces cerevisiae, in the assay on Cryptococcus neoformans, with Aspergillus niger, in the assay with Aspergillus fumigatus and in the assay on Aspergillus flavus was inactive. The MIC in the assay with Microsporum canis worked out at 80 µg/mL (≈ 215 µM); against Nannizzia gypsea, 40 µg/mL (≈ 107 µM); in assay [1], 200 µg/mL (≈ 537 µM); with Trichophyton rubrum, 20 µg/mL (≈ 53.7 µM); against Epidermophyton floccosum, 15 µg/mL (≈ 40.3 µM).

`C=CCc1cc(OC)c(OC(C)C(=O)c2cc(OC)c(OC)c(OC)c2)c(OC)c1` (racemic): the result in the assay with Candida albicans, in the assay with Saccharomyces cerevisiae, in the assay with Cryptococcus neoformans, with Aspergillus niger, in the assay with Aspergillus fumigatus and with Aspergillus flavus was inactive. Besides, the MIC in the assay with Microsporum canis is 250 µg/mL (≈ 600 µM); with Nannizzia gypsea, > 250 µg/mL; in [1] it was > 250 µg/mL; in the assay with Trichophyton rubrum, > 250 µg/mL; in the assay on Epidermophyton floccosum, > 250 µg/mL.

Turning to `C/C=C/c1ccc(OC(C)C(=O)c2ccc(OC)c(OC)c2)c(OC)c1` (racemic), the result in the assay on Candida albicans, in the assay on Saccharomyces cerevisiae, in the assay on Cryptococcus neoformans, in the assay on Aspergillus niger, with Aspergillus fumigatus and in the assay with Aspergillus flavus was inactive. Besides, the MIC in the assay with Microsporum canis was > 250 µg/mL; in the assay on Nannizzia gypsea, 250 µg/mL (≈ 701 µM); in assay [1] it was > 250 µg/mL; against Trichophyton rubrum, > 250 µg/mL; in the assay with Epidermophyton floccosum, > 250 µg/mL.

Compound `CC(=O)N1CCN(c2ccc(OCC3COC(Cn4ccnc4)(c4ccc(Cl)cc4Cl)O3)cc2)CC1` (stereo not drawn) [KETOCONAZOLE] showed an MIC in the assay with Epidermophyton floccosum of 15 µg/mL (≈ 28.2 µM).

Regarding `C=CCc1ccc(O[C@H](C)[C@@H](O)c2ccc(OC)c(OC)c2)c(OC)c1` (racemic), the outcome with Candida albicans, in the assay on Saccharomyces cerevisiae, with Cryptococcus neoformans, in the assay on Aspergillus niger, with Aspergillus fumigatus and in the assay on Aspergillus flavus was inactive. In addition, the MIC with Microsporum canis was 250 µg/mL (≈ 697 µM); against Nannizzia gypsea, > 250 µg/mL; in assay [1], > 250 µg/mL; against Trichophyton rubrum it was 250 µg/mL (≈ 697 µM); with Epidermophyton floccosum, 15 µg/mL (≈ 41.8 µM).

For the compound `C=CCc1cc(OC)c(O[C@H](C)[C@@H](O)c2ccc3c(c2)OCO3)c(OC)c1` (racemic), the outcome in the assay on Candida albicans, in the assay with Saccharomyces cerevisiae, in the assay with Cryptococcus neoformans, in the assay with Aspergillus niger, in the assay with Aspergillus fumigatus and with Aspergillus flavus was inactive. Further, the MIC in the assay with Microsporum canis is 20 µg/mL (≈ 53.7 µM); against Nannizzia gypsea it was 50 µg/mL (≈ 134 µM); in [1], 100 µg/mL (≈ 269 µM); against Trichophyton rubrum, > 250 µg/mL; against Epidermophyton floccosum, 5 µg/mL (≈ 13.4 µM).
